Data: ChEMBL document CHEMBL1124443, “2'-Fluorinated isonucleosides. 1. Synthesis and biological activity of some methyl 2'-deoxy-2'-fluoro-2'-pyrimidinyl-D-arabinopyranosides” (J Med Chem, 1989)

How the values were obtained:
Mus musculus [1] = assay: Percent increase in life span of leukemic mice administered, with compound at 100 mg/kgx5, intraperitoneally; type: functional; conditions: ip, route intraperitoneal
Outline: (§1)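 Female DBA/2 mice (19–20 g) received 10^6 L1210 cells ip on day 0. Drug was given ip once daily for 5 consecutive days starting day 1. Survival was monitored daily. % ILS was derived from mean survival versus untreated mice.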

Mus musculus [2] = assay: Percent increase in life span of leukemic mice administered, with compound at 50 mg/kgx5, intraperitoneally; type: functional; conditions: ip, route intraperitoneal; outline: as §1
[3] = Therapeutic effect of compound (25 mkdx3) on mice with L1210/5-FU leukemia; No effect; conditions: mouse
Mus musculus [4] = assay: Percent increase in life span of leukemic mice administered, with compound at 25 mkdx3, on days 1,3,6; type: functional
Outline: (§2)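 L1210 cells (10^6) were implanted ip on day 0 in female DBA/2 mice. Dosing was 5 or 25 mg/kg/day on days 1, 3 and 6 (3 doses). Daily survival monitoring; % increase in life span versus untreated controls.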

Mus musculus [5] = assay: Percent increase in life span of leukemic mice administered, with compound at 5 mkdx3, on days 1,3,6; type: functional; outline: as §2
Mus musculus [6] = organism: Mus musculus; assay: Weight loss in mice treated with compound at 100 mkdx5; type: functional
Outline: (§3)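 Female DBA/2 mice (19–20 g) bearing ip L1210 leukemia (10^6 cells, day 0) were dosed ip daily for 5 consecutive days starting on day 1. Mice were weighed daily, and weight loss was recorded as body weight in g.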

Mus musculus [7] = organism: Mus musculus; assay: Weight loss in mice treated with compound at 200 mkdx5; type: functional; outline: as §3
Mus musculus [8] = organism: Mus musculus; assay: Weight loss in mice treated with compound at 50 mkdx5; type: functional; outline: as §3

SMILES | ILS at 100 mg/kg (Mus musculus [1]) | ILS at 50 mg/kg (Mus musculus [2]) | ILS [3] | ILS (Mus musculus [4]) | ILS (Mus musculus [5]) | Weight loss (Mus musculus [6]) | Weight loss (Mus musculus [7]) | Weight loss (Mus musculus [8])
Nc1ccn([C@@H]2O[C@H](CO)[C@@H](O)[C@@H]2O)c(=O)n1 [CYTARABINE] | 126% | 104% | – | – | – | – | – | –
O=c1[nH]cc(F)c(=O)[nH]1 [FLUOROURACIL] | – | – | No effect | 88% | 41% | 14 g | 14 g | 14 g
